Data: ChEMBL document CHEMBL1138683 (J Med Chem, 2004)

What was measured:
[1] = system: Mus musculus; test: Anti convulsant activity administered intra peritoneally to mouse for subcutaneous metrazol test at 4 hr after the drug administered with dose of 30 mg/kg; 0/1= No of animals protected /No of animals tested; assay type: functional; settings: route intraperitoneal
[2] = system: Mus musculus; test: Anti convulsant activity administered intra peritoneally to mouse for subcutaneous metrazol test at 4 hr with dose of 300 mg/kg; 0/1= No of animals protected /No of animals tested; assay type: functional
[3] = system: Mus musculus; test: Anti convulsant activity administered intra peritoneally to mouse at maximal electroshock test at 0.5 h after the drug administered with dose of 300 mg/kg; 0/1= No of animals protected /No of animals tested; assay type: functional
[4] = system: Mus musculus; test: Anti convulsant activity administered intra peritoneally to mouse for subcutaneous metrazol test at 0.5 hr with dose of 100 mg/kg; 0/1= No of animals protected /No of animals tested; assay type: functional
[5] = system: Mus musculus; test: Anti convulsant activity administered intra peritoneally to mouse at maximal electroshock test at 0.5 h after the drug administered with dose of 30 mg/kg; 0/1= No of animals protected /No of animals tested; assay type: functional
[6] = system: Mus musculus; test: Anti convulsant activity administered intra peritoneally to mouse at maximal electroshock test at 4 hr after the drug administered with dose of 30 mg/kg; 0/1= No of animals protected /No of animals tested; assay type: functional
[7] = Anti convulsant activity administered intra peritoneally to mouse for toxicity at 4 hr with dose of 300 mg/kg; 0/2= No of animals exhibiting toxicity /No of animals tested; assay type: organism-based; set-up: dose 300 mg/kg; settings: in vivo, ip
[8] = system: Rattus norvegicus; test: Anticonvulsant activity after oral administration of 100 mg/kg dose after 2 hr in rats; + means 25% of the animals protected; assay type: functional, organism-based; set-up: dose 100 mg/kg
Outline: (§1)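 Oral dosing of rats at a single dose, compound dissolved or suspended in 0.5% methylcellulose. Protection in the MES or scMet test checked 15 min, 30 min, 1 h, 2 h and 4 h after dosing. Scored as 25/50/75/100% of animals protected (+ to ++++), – for none.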

[9] = system: Mus musculus; test: Anti convulsant activity administered intra peritoneally to mouse at maximal electroshock test at 4 hr after the drug administered with dose of 300 mg/kg; 0/1= No of animals protected /No of animals tested; assay type: functional
[10] = Anti convulsant activity administered intra peritoneally to mouse for toxicity at 0.5 hr with dose of 300 mg/kg; 4/4= No of animals exhibiting toxicity /No of animals tested; assay type: organism-based; set-up: dose 300 mg/kg; settings: in vivo, ip
[11] = system: Rattus norvegicus; test: Anticonvulsant activity after oral administration of 100 mg/kg dose after 1 hr in rats; + means 25% of the animals protected; assay type: functional, organism-based; set-up: dose 100 mg/kg; outline: as §1
[12] = Anti convulsant activity administered intra peritoneally to mouse for toxicity at 0.5 hr with dose of 100 mg/kg; 1/8= No of animals exhibiting toxicity /No of animals tested; assay type: organism-based; set-up: dose 100 mg/kg; settings: in vivo, ip
[13] = system: Mus musculus; test: Anticonvulsant activity administered intraperitoneally to mouse for toxicity at 4 hr with dose of 30 mg/kg; assay type: functional; settings: route intraperitoneal
Outline: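 Mice given compound i.p. at 30, 100 or 300 mg/kg, dissolved or suspended in 0.5% methylcellulose. Toxicity scored 0.5 h and 4 h after dosing, recorded as number of animals showing toxicity per number tested.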

[14] = system: Mus musculus; test: Anti convulsant activity administered intra peritoneally to mouse at maximal electroshock test at 4 hr after the drug administered with dose of 100 mg/kg; 0/3= No of animals protected /No of animals tested; assay type: functional
[15] = Anti convulsant activity administered intra peritoneally to mouse for toxicity at 4 hr with dose of 100 mg/kg; 0/4= No of animals exhibiting toxicity /No of animals tested; assay type: organism-based; set-up: dose 100 mg/kg; settings: in vivo, ip
[16] = system: Mus musculus; test: Anti convulsant activity administered intra peritoneally to mouse for subcutaneous metrazol test at 0.5 hr with dose of 30 mg/kg; 0/1= No of animals protected /No of animals tested; assay type: functional
[17] = Anti convulsant activity administered intra peritoneally to mouse for toxicity at 0.5 hr with dose of 30 mg/kg; 0/4= No of animals exhibiting toxicity /No of animals tested; assay type: organism-based; set-up: dose 30 mg/kg; settings: in vivo, ip
[18] = system: Rattus norvegicus; test: Anticonvulsant activity after oral administration of 100 mg/kg dose after 4 hr in rats; +means 25% of the animals protected; assay type: functional, organism-based; set-up: dose 100 mg/kg; outline: as §1
[19] = system: Rattus norvegicus; test: Anticonvulsant activity after oral administration of 100 mg/kg dose after 4 hr in rats;+ means 25% of the animals protected; assay type: functional, organism-based; set-up: dose 100 mg/kg; outline: as §1
[20] = system: Mus musculus; test: Anti convulsant activity administered intra peritoneally to mouse at maximal electroshock test at 0.5 hr after the drug administered with dose of 100 mg/kg; 0/3= No of animals protected /No of animals tested; assay type: functional
[21] = system: Mus musculus; test: Anti convulsant activity administered intra peritoneally to mouse for subcutaneous metrazol test at 0.5 h with dose of 300 mg/kg; 0/1= No of animals protected /No of animals tested; assay type: functional
[22] = system: Mus musculus; test: Anti convulsant activity administered intra peritoneally to mouse for subcutaneous metrazol test at 4 hr after the drug administered with dose of 100 mg/kg; 0/1= No of animals protected /No of animals tested; assay type: functional
[23] = system: Rattus norvegicus; test: Anticonvulsant activity after oral administration of 80 mg/kg dose after 15 min in rats; + means 25% of the animal protected; assay type: functional, organism-based; set-up: dose 80 mg/kg
Outline: (§2)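 Maximal electroshock test in rats after oral dosing in 0.5% methylcellulose (0.04 mL per 10 g body weight). Protection read at 15 min, 30 min, 1 h, 2 h and 4 h after dosing. Graded as the percentage of animals protected, in steps of 25%.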

[24] = (§3) Anti convulsant activity administered intra peritoneally to mouse for toxicity at 4 hr with dose of 30 mg/kg; 0/2= No of animals exhibiting toxicity /No of animals tested; assay type: organism-based; set-up: dose 30 mg/kg; settings: in vivo, ip
[25] = Anti convulsant activity administered intra peritoneally to mouse for subcutaneous metrazol test at 4 hr with dose of 300 mg/kg; 3/4= No of animals protected /No of animals tested; assay type: ADME, organism-based; set-up: dose 300 mg/kg
[26] = system: Rattus norvegicus; test: Anticonvulsant activity after oral administration of 80 mg/kg dose after 2 hr in rats; + means 25% of the animal is protected; assay type: functional, organism-based; set-up: dose 80 mg/kg; outline: as §2
[27] = system: Mus musculus; test: Anti convulsant activity administered intra peritoneally to mouse at maximal electroshock test at 0.5 h after the drug administered with dose of 100 mg/kg; 1/3= No of animals protected /No of animals tested; assay type: functional
[28] = system: Rattus norvegicus; test: Anticonvulsant activity after oral administration of 80 mg/kg dose after 1 hr in rats;+means 25% animals protected; assay type: functional, organism-based; set-up: dose 80 mg/kg; outline: as §2
[29] = system: Mus musculus; test: Anti convulsant activity administered intra peritoneally to mouse at maximal electroshock test at 0.5 hr after the drug administered with dose of 300 mg/kg; 1/1= No of animals protected /No of animals tested; assay type: functional
[30] = system: Rattus norvegicus; test: Anticonvulsant activity after oral administration of 80 mg/kg dose after 4 hr in rats;+ means 25% of the animals protected; assay type: functional, organism-based; set-up: dose 80 mg/kg; outline: as §2
[31] = system: Mus musculus; test: Anti convulsant activity administered intra peritoneally to mouse at maximal electroshock test at 4 hr after the drug administered with dose of 300 mg/kg; 1/1= No of animals protected /No of animals tested; assay type: functional
[32] = system: Rattus norvegicus; test: Anticonvulsant activity after oral administration of 100 mg/kg dose after 30 min in rats; +++ means 75% of the animals protected; assay type: functional, organism-based; set-up: dose 100 mg/kg; outline: as §1
[33] = system: Mus musculus; test: as §3; assay type: functional
[34] = Anti convulsant activity administered intra peritoneally to mouse for toxicity at 0.5 hr with dose of 100 mg/kg; 0/8= No of animals exhibiting toxicity /No of animals tested; assay type: organism-based; set-up: dose 100 mg/kg; settings: in vivo, ip
[35] = Anti convulsant activity administered intra peritoneally to mouse for toxicity at 0.5 hr with dose of 300 mg/kg; 0/4= No of animals exhibiting toxicity /No of animals tested; assay type: organism-based; set-up: dose 300 mg/kg; settings: in vivo, ip
[36] = system: Rattus norvegicus; test: Anticonvulsant activity after oral administration of 100 mg/kg dose after 2 hr in rats;++ means 50% of the animals protected; assay type: functional, organism-based; set-up: dose 100 mg/kg; outline: as §1
[37] = system: Rattus norvegicus; test: Anticonvulsant activity after oral administration of 50 mg/kg dose after 30 min in rats; + means 25% of the animals protected; assay type: functional, organism-based; set-up: dose 50 mg/kg
Outline: (§4)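 Rats dosed orally with compound dissolved or suspended in 0.5% methylcellulose (0.04 mL per 10 g body weight). Anticonvulsant protection (MES or scMet) and toxicity scored at 15 min, 30 min, 1 h, 2 h and 4 h after dosing. Graded in steps of 25% of animals protected or showing toxicity.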

[38] = system: Rattus norvegicus; test: Anticonvulsant activity after oral administration of 50 mg/kg dose after 30 min in rats; ++ means 50% of animals protected; assay type: functional, organism-based; set-up: dose 50 mg/kg; outline: as §4
[39] = system: Rattus norvegicus; test: Anticonvulsant activity after oral administration of 30 mg/kg dose after 30 min in rats; -means No protection; assay type: functional, organism-based; set-up: dose 30 mg/kg; outline: as §1
[40] = system: Rattus norvegicus; test: Anticonvulsant activity after oral administration of 50 mg/kg dose after 15 min in rats; +++ means 75% of the animals protected; assay type: functional, organism-based; set-up: dose 50 mg/kg; outline: as §1
[41] = system: Mus musculus; test: Anti convulsant activity administered intra peritoneally to mouse for subcutaneous metrazol test at 0.5 hr with dose of 300 mg/kg; 1/1= No of animals protected /No of animals tested; assay type: functional
[42] = system: Rattus norvegicus; test: Anticonvulsant activity after oral administration of 100 mg/kg dose after 30 min in rats; +means 25% of the animals protected; assay type: functional, organism-based; set-up: dose 100 mg/kg; outline: as §1
[43] = system: Rattus norvegicus; test: Anticonvulsant activity after oral administration of 100 mg/kg dose after 1 hr in rats;+ means 25% of the animals protected; assay type: functional, organism-based; set-up: dose 100 mg/kg; outline: as §1

SMILES | Activity [1] | Activity [2] | Activity [3] | Activity [4] | Activity [5] | Activity [6] | Toxicity [7] | Activity [8] | Activity [9] | Toxicity [10] | Activity [11] | Toxicity [12] | Activity [14] | Toxicity [15] | Activity [16] | Toxicity [17] | Activity [20] | Activity [21] | Activity [22] | Toxicity [24] | further results
CCC(CO)NC(=O)C1C(C)(C)C1(C)C (stereo not given) | 0 | 0 | 0 | 0 | 0 | 0 | 0 | 25% of the animals protected | 0 | 4 | 25% of the animals protected | 1 | 0 | 0 | 0 | 0 | 0 | 0 | 0 |  | Toxicity [13]: 0; Anticonvulsant Activity [18]: 25% of the animals protected; Activity [19]: 25% of the animals protected
CNC(=O)N(C)C(=O)C1C(C)(C)C1(C)C | 0 | 0 |  | 0 | 0 | 0 | 0 |  |  |  |  | 1 | 0 | 0 | 0 | 0 |  | 0 | 0 | 0 | Activity [23]: 25% animals protected; Toxicity [25]: 3; Activity [26]: 25% animals protected; Activity [27]: 1; Activity [28]: 25% animals protected; Activity [29]: 1; Activity [30]: 25% animals protected; Activity [31]: 1
CC1(C)C(C(=O)NCCS(=O)(=O)[O-])C1(C)C.[Na+] | 0 | 0 | 0 |  | 0 | 0 | 0 | 25% of the animals protected | 0 |  | 25% of the animals protected |  | 0 | 0 | 0 | 0 |  | 0 | 0 | 0 | Activity [32]: 25% of the animals protected; Activity [33]: 0; Toxicity [34]: 0; Toxicity [35]: 0; Activity [18]: 25% of the animals protected; Anticonvulsant Activity [36]: 50% of the animals protected
CC1(C)C(C(=O)NNC(=O)C2C(C)(C)C2(C)C)C1(C)C | 0 | 0 | 0 |  | 0 | 0 | 0 |  | 0 |  |  |  | 0 | 0 | 0 | 0 |  | 0 | 0 | 0 | Activity [33]: 0; Activity [37]: 25% of the animals protected; Toxicity [34]: 0; Toxicity [35]: 0
CC1(C)C(C(=O)NCCO)C1(C)C | 0 | 0 |  | 0 | 0 | 0 | 0 |  | 0 | 4 |  | 1 | 0 | 0 | 0 | 0 | 0 |  | 0 | 0 | Anticonvulsant Activity [38]: 50% of animals protected; Activity [29]: 1; Activity [39]: 75% of the animals protected; Activity [40]: 75% of the animals protected; Activity [41]: 1
CC(CO)NC(=O)C1C(C)(C)C1(C)C (stereo not given) | 0 | 0 | 0 | 0 | 0 | 0 | 0 |  | 0 | 4 |  | 1 | 0 | 0 | 0 | 0 | 0 | 0 | 0 |  | Activity [42]: 25% of the animals protected; Toxicity [13]: 0; Activity [43]: 25% of the animals protected
